This passage reports Activity, Tmax and MRT last results from ChEMBL document CHEMBL5032510, “Identification of Novel Fused Heteroaromatics-Based MALT1 Inhibitors by High-Throughput Screening to Treat B Cell Lymphoma” (J Med Chem, 2021).

Data set [1] can be described thus: Induction of apoptosis in human HBL1 cells assessed as early apoptotic cells at 2 uM measured after 24 hrs by Annexin V-FITC/ Propidium iodide staining based flow cytometry (reference value: 4.85%). Format: functional. Background: A flow cytometer gives signals particle by particle.
Data set [2] in a line: Tmax in CD-1 mouse at 10 mg/kg, po by LC-MS/MS analysis. The note with it: in vivo. Format: ADME, organism-based. The method, boiled down:
(§1)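 Male ICR (CD-1) mice (n = 9). Compound formulated in 5% DMSO + 5% Tween-80 in 90% saline and dosed 10 mg/kg po, 1 mg/kg ip or 1 mg/kg iv. Blood drawn from the jugular vein at set time points and held on ice. Plasma separated by centrifugation and stored at −80 °C before parameter derivation.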

A further data set relates to HBL1. In words: Induction of apoptosis in human HBL1 cells assessed as increase in cleaved PARP level measured after 12 hrs by Western blot analysis. It counts as functional, cell-based. The method, boiled down:
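HBL1, TMD8 or OCI-LY1 cells were exposed to DMSO or compound for 12 h. Cleaved PARP and caspase-3 were probed by western blot with HRP-conjugated secondary antibodies and chemiluminescent detection. Each lane held 20−75 μg total protein.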

Data set [3] is described as follows: MRT (0 to t) in CD-1 mouse at 1 mg/kg, iv by LC-MS/MS analysis. Format: ADME, organism-based. Conditions: in vivo. The method, boiled down: as §1

As to `COc1ccc(OC)c(NC(=O)c2sc(=S)n(-c3ccc(C(F)(F)F)cc3)c2NC(=O)CCl)c1`, the Activity in data set [1] was 6.78%; in the data set on HBL1, “Dose-Dependent Effect”. The Tmax (usually the time from dosing to the highest level) in data set [2] was found to be 3 h. The MRT last (commonly the average time that molecules of a dose stay in the body) in data set [3] turned out to be 5.66 h.
